Screening data deposited in PubChem by The Scripps Research Institute Molecular Screening Center.
In the library only some 4.2% were active in any assay of this set; here they are far more common.
OX1R antag-1: antagonists of human orexin 1 receptor (OX1R) | inhibition, % at 6.6 µM | AID 485270 | OX1R-expressing cells, FRET antagonist read-out | hit rate 1.8% among 330,000; in the data active = inhibition mostly above about 38%, no sharp cut-off; inactive = mostly below about 40%;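 note: 0% = agonist challenge alone and 100% = reference antagonist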
Target sequence (O43613 whole entry, looked up): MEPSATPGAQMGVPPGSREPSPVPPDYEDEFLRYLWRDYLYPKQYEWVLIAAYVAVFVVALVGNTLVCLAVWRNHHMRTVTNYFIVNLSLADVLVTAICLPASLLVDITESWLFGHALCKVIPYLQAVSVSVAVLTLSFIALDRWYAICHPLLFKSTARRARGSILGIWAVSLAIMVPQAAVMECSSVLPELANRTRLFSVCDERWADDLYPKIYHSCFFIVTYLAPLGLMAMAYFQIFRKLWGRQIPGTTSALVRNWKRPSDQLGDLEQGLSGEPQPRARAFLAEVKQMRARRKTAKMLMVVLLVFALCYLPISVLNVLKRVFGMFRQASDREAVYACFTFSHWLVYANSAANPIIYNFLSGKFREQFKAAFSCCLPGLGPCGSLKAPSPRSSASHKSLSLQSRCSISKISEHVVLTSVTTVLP
OX1R antag-2: human HCRTR1 antagonism. O43613. CHO/OX1R cells, Fluo-8 calcium fluorescence, orexin A. hit rate 0.43% among 330,000. inhibition, % at 5 µM;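 active = inhibition above its plate's threshold, mean inhibition of all tested compounds on the plate plus 3 SD, cut at about 37% in these data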;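 note: 0% = orexin A challenge wells and 100% = SB-334867-A antagonist wells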
TAAR1 agonist: human TAAR1 agonism. Q96RJ0. CHO RD-HGA16 TAAR1, Fluo-8 calcium fluorescence; vehicle wells 0%, saturating PEA agonist 100%. activation, % at 3 µM. hit rate 0.99% among 360,000. AID 624467;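 active = activation above the mean activation of all test compounds in the run plus 3 SD, cut at about 38% in these data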
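Benchmarks: low control DMSO, high control PEA (EC100); System: CHO RD-HGA16 cells carrying human TAAR1 plus Gα16; Detection: Fluo-8 fluorescence, 5 s baseline then 140 s kinetic read; Schedule: 17-24 h plating, Fluo-8 75 min 37 °C, 30 min RT; Read-out basis: % activation from peak over basal fluorescence ratio, DMSO-to-PEA scaled.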
CHO parental Ca: counter-screen: ATP calcium response change in parental CHO cells; inhibition, % at 5.6 µM; parental CHO-K1, ATP-induced calcium, Fluo-8 fluorescence; AID 463079; hit rate 0.63% among 330,000;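 active = inhibition above that plate's mean sample inhibition plus 3 SD, cut at about 26% in these data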;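 note: 0% = ATP-challenged DMSO wells and 100% = DMSO wells without ATP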
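material = parental CHO cells | also added = ATP as calcium-mobilizing challenge | dosing = single point at 5.6 µM | detection = intracellular calcium via Fluo-8 no-wash fluorescent dye | read-out = % inhibition | benchmarks = low control ATP plus DMSO, high control DMSO only | repeats = one well per compound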
GalR3 antag: antagonists of human GalR3. O60755. HEK293 GalR3-CNG cAMP membrane potential fluorescence; galR3 body fused to GalR1 C-terminus. inhibition, % at 3 µM. hit rate 0.44% among 360,000;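 active = inhibition above the screen-wide average plus 3 SD, cut at about 13% in these data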;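 note: forskolin and galanin both at EC90 stimulate the cells; cAMP rise reported by CNG channel membrane potential dye signal; 0% = forskolin plus galanin with DMSO and 100% = forskolin alone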
TAAR1 antagonist: human TAAR1 antagonism | Q96RJ0 | CHO RD-HGA16 TAAR1, Fluo-8 calcium fluorescence, antagonist | inhibition, % at 3 µM | hit rate 1.5% among 360,000 | AID 624466;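 active = inhibition above a per-plate cutoff, the mean inhibition of test compounds on that plate plus 3 SD, cut at about 49% in these data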;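 note: 0% = DMSO plus EC80 beta-PEA response and 100% = DMSO alone without agonist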
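Assay system: CHO-derived RD-HGA16 cells stably expressing human TAAR1 plus Gα16. Timing: 140 s kinetic read after compound, 140 s after agonist. Technique: kinetic Fluo-8 calcium fluorescence measurement. Measure: % inhibition of agonist calcium response.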
* = called active by the depositor; . = no result given.

SMILES	OX1R antag-1	OX1R antag-2	TAAR1 agonist	CHO parental Ca	GalR3 antag	TAAR1 antagonist
Cc1sc(NC(=O)c2ccco2)c(C(c2cccnc2)N2CCCC2)c1C (stereo unspecified)	11	-32	21	-13	-5	10
CCOC(=O)c1nn(-c2ccc(Cl)cc2)c(=O)c(C#N)c1C	50*	-13	2	11	-5	1
O=C1CN(C(=O)c2ccccc2Br)C(c2ccc(F)cc2)c2cc(F)ccc2N1 (stereo unspecified)	4	-34	41*	-21	-2	8
COC(=O)COc1cccc(NC(=O)c2ccccc2)c1	-3	-6	7	-17	-4	0
COc1ccc(OC)c(-n2c(-c3cc(-c4ccc(F)cc4)n[nH]3)n[nH]c2=S)c1	12	-11	1	-27	15*	-17
COc1ccccc1NC(=O)Nc1nnc(-c2ccco2)s1	32*	17	.	-6	.	.
CC(=O)c1ccc(N2CCN(S(=O)(=O)c3ccc4c(c3)NC(=O)CO4)CC2)cc1	4	6	2	0	-3	-5
CCOc1ccc2nc(-c3ccccc3)nc(SCC(=O)OC)c2c1	3	-18	0	-15	-9	9
Cc1cccc(CCN=c2c([N+](=O)[O-])nn(-c3ccccc3)n2O)c1	34	-10	7	-9	-2	-23
COc1cccc(/C=C2/SC(=S)N(CC(=O)NNC(=O)c3ccccc3O)C2=O)c1	48*	-3	-1	-11	-10	-6
CC1=C(Nc2ccc(C(=O)O)cc2)C(=O)c2ccccc2C1=O	44*	-14	-1	-2	-11	-6
CSc1ccc(-c2cc(=O)c3ccccc3o2)cc1	68*	38	2	-14	-6	-13
CCN(CC)CCN=C1CCCc2ccccc2N1	17	17	10	-1	1	5
O=C(/C=C/c1ccc([N+](=O)[O-])s1)N1CCN(c2ccccc2)CC1	5	5	-2	-4	-1	-12
CC(=O)c1c(O)c2ccccc2n(Cc2ccccc2)c1=O	2	-24	2	-20	-10	-12
Cc1ncc(CO)c(/C=N/NC(=O)c2cc3c(s2)CCCC3)c1O	50*	-20	3	-12	-6	-6
O=S(=O)(N(Cc1ccccc1)[C@@H](CO)Cc1ccccc1)N(Cc1ccccc1)[C@@H](CO)Cc1ccccc1	10	13	15	-27	-5	48
CN(CCCS(=O)(=O)[O-])c1ccc(/C=C/c2ccc3ccccc3[n+]2C)cc1	.	.	2	.	1	-14
OC(c1ccc(F)cc1)c1nc(-c2cc3ccccc3o2)cs1 (stereo unspecified)	.	.	45*	.	-5	75*
Cc1ccc(-c2nnn(CC(=O)N(CC(=O)NCC3CCCO3)c3ccccc3)n2)o1 (stereo unspecified)	16	2	12	-13	-7	-3
O=[N+]([O-])c1cc(Cl)cc(/C=N/NC(=S)Nc2ccc(S(=O)(=O)N3CCOCC3)cc2)c1O	75*	-12	-2	-3	4	29
O=C(/C=C/c1ccccc1)NC(=S)NNC(=O)Cc1cccs1	16	22	53*	12	-3	2
O=C(CN1C(=O)c2cccc3cccc(c23)C1=O)N1CCCCCC1	56*	6	3	-11	-8	-10
O=C(O)c1cc2nccc(-c3ccc(F)cc3)n2n1	43*	-17	5	2	1	2
Cn1c(=O)c2[nH]c(-c3ccccc3Cl)c(O)c2n(C)c1=O	4	-7	0	6	-1	8
SMILES	OX1R antag-1	OX1R antag-2	TAAR1 agonist	CHO parental Ca	GalR3 antag	TAAR1 antagonist
COc1ccc(NC(=O)c2ccc(NC(=O)CCS(=O)(=O)c3cccs3)cc2)cc1	17	-7	22	5	-7	53*
COc1cccc(Cn2c(N)c(C#N)c3nc4ccccc4nc32)c1OC	46*	2	4	-11	-2	6
CC(=O)c1ccc(Sc2nnc(C)s2)c([N+](=O)[O-])c1	63*	-4	2	-3	0	-11
Cc1ccc(S(=O)(=O)N2CCN(c3ccnc4cc(Cl)ccc34)CC2)cc1C	55	25	8	37*	-2	14
COc1ccccc1N1CCN(C2CCCN(C(=O)CCn3cncn3)C2)CC1 (stereo unspecified)	1	-24	2	-3	3	-14
Cc1ccc(S(=O)(=O)N(C)CC(=O)Nc2ccccc2)cc1	14	-15	11	-6	-3	-7
Cc1ccc(C)c(N(CC(=O)NCc2ccco2)C(=O)CNS(=O)(=O)c2ccc(F)cc2)c1	28	-15	-1	-8	-7	0
Fc1ccc2nc(Nc3nc4c(F)cc(F)cc4s3)sc2c1	21	-11	4	11	-5	-5
Cc1occc1C(=O)NCc1nc(-c2ccc(Cl)cc2)no1	13	-11	-4	-12	-9	-1
CN1CCS/C1=C\C=C1/SC(=S)N(CC(=O)O)C1=O	.	.	45*	.	-6	12
Cc1ccc(S(=O)(=O)NC(C(=O)Oc2ccc3c(C)c(Cl)c(=O)oc3c2)c2ccccc2)cc1 (stereo unspecified)	2	-18	5	-4	-10	12
CCOC(=O)c1[nH]c2ccc(Cl)cc2c1NC(=O)/C=C/c1ccc2c(c1)OCO2	6	-1	2	-7	7	1
Cc1nn(-c2ccccc2)c2sc(C(=O)NNC(=O)COc3cccc4ccccc34)cc12	11	-29	4	-15	-5	15
COCCn1c(SCC(=O)Nc2ccc(NC(=O)c3ccco3)c(OC)c2)nc2ccccc2c1=O	12	-34	5	-5	-8	1
CN(CCOc1ccccc1)CC(=O)Nc1cc([N+](=O)[O-])ccc1Cl	62*	-19	-3	-4	-1	14
COc1ccc(NC(=O)C(c2cc3ccccc3o2)n2c(=O)c(-c3cc4ccccc4[nH]3)nc3ccccc32)cc1 (stereo unspecified)	.	.	0	.	-7	-13
CCCCN1C(=O)C2(NNc3ccccc3O2)c2ccccc21 (stereo unspecified)	3	37*	10	31	-7	21
O=C(CN1CCN(c2ccccc2O)CC1)Nc1cc([N+](=O)[O-])ccc1Cl	58*	-5	4	-19	8	-12
N#Cc1cc([N+](=O)[O-])ccc1NC(=O)COC(=O)CN1C(=O)C2CCCCC2C1=O (stereo unspecified)	43*	-22	2	-17	-3	7
Cn1cccc1/C=C1/SC(=S)N(CC(=O)O)C1=O	26	-12	3	-6	2	2
